The record followed here is ChEMBL document CHEMBL1155247, “SAR and biological evaluation of SEN12333/WAY-317538: Novel alpha 7 nicotinic acetylcholine receptor agonist” (Bioorg Med Chem, 2009).

One may read the EC50 as the concentration at which the effect is half-maximal. By AUC is commonly meant concentration integrated over time. Read a high AUC as high exposure. Broadly, the inhibition is the share of the control response that was lost under treatment. Usually Kp stands for the ratio of the level in a tissue or fluid to that in plasma or blood. A word on the Ki: it is a measure of affinity in units of concentration, obtained from inhibition or displacement. Low values mean tighter binding, high ones weaker binding. What is called bioavailability is the share of a dose that reaches the circulation, judged against a reference dose that is usually intravenous. Low readings indicate poor availability, high ones good availability. The term half-life denotes how long it takes for the measured level to halve. In general, Emax refers to the greatest response seen or fitted, relative to the assay's reference. In general, Cmax refers to the peak of the concentration-time curve.

The target in data set [1] is T1, Neuronal acetylcholine receptor subunit alpha-7 (Rattus norvegicus, UniProt Q05941). The experiment in a line: Agonist activity at rat alpha7 nAChR expressed in rat GH4C1 cells assessed as calcium flux by FLIPR assay. It counts as functional, cell-based, GH4-C1. Put shortly:
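GH4C1 cells stably expressing rat α7, 1 × 10^5 cells/well, cultured 24 h. Loaded 40 min at 37 °C with 4 µM Fluo-4-AM in HBSS-20 mM HEPES pH 7.4 with probenecid. FLIPR calcium flux read after first compound addition (1 min at 1 s, then every 30 s for 10 min). MAX–MIN signal normalized to positive control; EC50 by sigmoidal variable-slope fit.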
On the technique in general: Calcium flux is commonly read through the fluorescence of an indicator in the cells.

The test system of data set [2] is Rattus norvegicus. In words: AUC (last) in Wistar rat at 10 mg/kg, ip. It counts as ADME, organism-based, Plasma. Further details: time 0 - last, dose 10 mg/kg, route intraperitoneal. The note with it: in vivo. The method in brief: (§1)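 Male Wistar rats, 6–8 weeks, 200–250 g, given a single 10 mg/kg ip dose at time 0. Plasma and brain were sampled at 0, 0.5, 1 and 3 h. Plasma was protein-precipitated with acetonitrile containing internal standard. Brain was homogenized and extracted with methanol. Analysis by LC–MS/MS; detection limits 1 ng/mL plasma and 10 ng/g brain.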

The subject of data set [3] is Rattus norvegicus. The experiment in a line: Inhibition of scopolamine-induced immediate working memory deficit in Wistar rat at 1 to 10 mg/kg, ip after 48 hrs by novel-object recognition test. Format: functional, organism-based.
Data set [4] is described as follows: Ratio of drug level from brain to plasma in Wistar rat at 10 mg/kg, ip. Further details: dose 10 mg/kg, route intraperitoneal. Format: ADME, organism-based. Put shortly: as §1
Data set [5] has as its target Neuronal acetylcholine receptor; alpha4/beta2 (Homo sapiens) (UniProt P17787+P43681). In words: Inhibition of alpha4beta2 nAChR at 10 uM. It counts as protein-complex assay.
The target of data set [6] is T1, Neuronal acetylcholine receptor subunit alpha-7. The experiment in a line: Displacement of [3H]epibatidine from rat alpha7 nAChR expressed in rat GH4C1 cells. Format: cell-based, GH4-C1. Put shortly: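 Membranes from GH4C1 cells expressing rat α7 were incubated with 5 nM [3H]-epibatidine in 50 mM HEPES pH 7.4 with KCl, NaCl and MgCl2, for 1 h at 23 °C. Nonspecific binding defined with 300 µM nicotine. Bound ligand separated by GF/B filtration with five washes in ice-cold buffer.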
(Displacement assays read how much labelled ligand stays bound in the presence of the test substance.)

The test system of data set [7] is Rattus norvegicus. In words: Cognitive enhancing effect in Wistar rat assessed as minimized spontaneous decay of episodic memory at 3 mg/kg, ip after 24 hrs by novel-object recognition test.
Data set [8] is described as follows: Oral bioavailability in Wistar rat. Format: ADME, organism-based. Particulars: in vivo.
Data set [9] in a line: Half life in Wistar rat at 10 mg/kg, ip. Format: ADME, organism-based. On the set-up: dose 10 mg/kg, route intraperitoneal. The note with it: in vivo. Put shortly:
as §1

Data set [10] deals with Rattus norvegicus. In words: Inhibition of MK-801-induced immediate working memory deficit in Long Evans rat at 1 to 10 mg/kg, ip after 48 hrs by novel-object recognition test.
The target in data set [11] is T1, Neuronal acetylcholine receptor subunit alpha-7. The experiment in a line: (§2) Activity at rat alpha7 nAChR expressed in rat GH4C1 cells by patch clamp technique. Format: cell-based, GH4-C1. Put shortly:
(§3)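 GH4C1 cells stably expressing rat α7 were pretreated with 0.5 mM Na-butyrate for 2 days. Whole-cell clamp at −60 mV; pipette contained K-gluconate, EGTA, ATP. Agonist or acetylcholine applied by fast perfusion in HBSS + 10 mM HEPES as 500 ms pulses at 10 s intervals, sampled at 1 kHz. Peak amplitude and charge measured; EC50 from concentration–response curves.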
On the technique in general: Patch clamp records ionic current or voltage across a cell membrane.

The target in data set [12] is Neuronal acetylcholine receptor subunit alpha-7 (Rattus norvegicus) (UniProt Q05941). Described as §2. Format: cell-based. The note with it: GH4-C1. The method in brief:
as §3

In data set [13] the target is Histamine H3 receptor (Homo sapiens) (UniProt Q9Y5N1). In words: Binding affinity to histamine H3 receptor expressed in HEK293 cells at 10 uM. Format: cell-based.
Histamine H3 receptor (Homo sapiens), sequence (Q9Y5N1 whole entry): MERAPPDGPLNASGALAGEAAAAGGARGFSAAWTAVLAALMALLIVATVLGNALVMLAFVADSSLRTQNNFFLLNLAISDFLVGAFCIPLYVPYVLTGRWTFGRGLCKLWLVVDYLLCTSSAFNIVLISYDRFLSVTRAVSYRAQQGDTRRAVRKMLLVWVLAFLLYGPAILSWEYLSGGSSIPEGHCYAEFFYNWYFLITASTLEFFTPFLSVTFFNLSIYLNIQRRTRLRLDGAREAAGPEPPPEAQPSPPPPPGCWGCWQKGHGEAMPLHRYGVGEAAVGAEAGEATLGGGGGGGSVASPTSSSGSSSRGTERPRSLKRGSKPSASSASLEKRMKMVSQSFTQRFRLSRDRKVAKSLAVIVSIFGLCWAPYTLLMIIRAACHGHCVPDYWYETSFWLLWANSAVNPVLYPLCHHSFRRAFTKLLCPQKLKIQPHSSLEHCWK
Data set [14] can be described thus: Cmax in Wistar rat at 10 mg/kg, ip. The note with it: in vivo. On the set-up: dose 10 mg/kg, route intraperitoneal. It counts as ADME, organism-based. The method in brief:
as §1

Data set [15] addresses Acetylcholine receptor; alpha1/beta1/delta/gamma (Homo sapiens) (UniProt P02708+P07510+P11230+Q07001). The experiment in a line: Activity at alpha-1-beta-1-gamma-delta nAChR in human TE671 cells assessed as effect on membrane potential by FLIPR assay. Format: cell-based. Particulars: TE-671. The method in brief:
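TE671 rhabdomyosarcoma cells, as endogenous muscle nAChR, were plated at 5 × 10^4 cells/well 24 h before assay. Loaded with membrane-potential dye in HBSS for 60 min at rt, then read on FLIPR with 10 s baseline before compound addition. First-addition signal taken as SUM of fluorescence, normalized to 1 µM epibatidine. EC50 from sigmoidal variable-slope fit.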

The target in a further data set is hERG (KCNH2) (Homo sapiens, UniProt Q12809). In words: Inhibition of human ERG expressed in CHO cells at 1 uM. Format: cell-based. Particulars: CHO cells expressing human ERG.
hERG (KCNH2), sequence (Q12809 whole entry): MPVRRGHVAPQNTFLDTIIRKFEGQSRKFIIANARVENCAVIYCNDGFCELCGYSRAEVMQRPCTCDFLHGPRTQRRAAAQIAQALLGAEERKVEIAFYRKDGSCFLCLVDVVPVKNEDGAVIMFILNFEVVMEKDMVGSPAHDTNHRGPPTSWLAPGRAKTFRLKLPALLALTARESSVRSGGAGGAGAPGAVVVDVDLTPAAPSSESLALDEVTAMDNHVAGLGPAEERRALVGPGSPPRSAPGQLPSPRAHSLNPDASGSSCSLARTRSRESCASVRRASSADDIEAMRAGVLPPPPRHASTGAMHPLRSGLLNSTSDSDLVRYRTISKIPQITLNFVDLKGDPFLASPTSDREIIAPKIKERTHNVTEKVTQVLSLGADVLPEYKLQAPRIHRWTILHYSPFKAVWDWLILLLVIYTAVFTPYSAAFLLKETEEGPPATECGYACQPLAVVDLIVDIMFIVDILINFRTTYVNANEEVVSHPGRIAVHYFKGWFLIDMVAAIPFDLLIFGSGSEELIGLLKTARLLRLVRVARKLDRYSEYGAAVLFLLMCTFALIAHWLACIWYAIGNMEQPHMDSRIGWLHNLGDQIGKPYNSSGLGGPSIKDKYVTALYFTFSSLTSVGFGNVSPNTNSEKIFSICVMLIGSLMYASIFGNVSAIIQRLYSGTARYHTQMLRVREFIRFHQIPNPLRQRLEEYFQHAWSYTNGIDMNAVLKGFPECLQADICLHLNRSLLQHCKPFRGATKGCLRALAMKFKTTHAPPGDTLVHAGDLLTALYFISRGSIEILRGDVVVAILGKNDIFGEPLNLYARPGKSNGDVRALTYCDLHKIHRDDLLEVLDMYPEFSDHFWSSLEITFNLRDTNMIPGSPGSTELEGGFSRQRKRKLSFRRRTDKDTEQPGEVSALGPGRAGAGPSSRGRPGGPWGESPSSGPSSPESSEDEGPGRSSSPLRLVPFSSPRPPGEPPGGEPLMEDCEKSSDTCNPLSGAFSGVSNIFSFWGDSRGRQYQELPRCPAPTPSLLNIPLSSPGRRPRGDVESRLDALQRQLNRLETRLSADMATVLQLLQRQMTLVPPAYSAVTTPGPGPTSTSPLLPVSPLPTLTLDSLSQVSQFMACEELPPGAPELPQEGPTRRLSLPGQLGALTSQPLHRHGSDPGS
The target of data set [16] is T2, 5-hydroxytryptamine receptor 3A (Homo sapiens) (UniProt P46098).
T2 sequence (whole entry): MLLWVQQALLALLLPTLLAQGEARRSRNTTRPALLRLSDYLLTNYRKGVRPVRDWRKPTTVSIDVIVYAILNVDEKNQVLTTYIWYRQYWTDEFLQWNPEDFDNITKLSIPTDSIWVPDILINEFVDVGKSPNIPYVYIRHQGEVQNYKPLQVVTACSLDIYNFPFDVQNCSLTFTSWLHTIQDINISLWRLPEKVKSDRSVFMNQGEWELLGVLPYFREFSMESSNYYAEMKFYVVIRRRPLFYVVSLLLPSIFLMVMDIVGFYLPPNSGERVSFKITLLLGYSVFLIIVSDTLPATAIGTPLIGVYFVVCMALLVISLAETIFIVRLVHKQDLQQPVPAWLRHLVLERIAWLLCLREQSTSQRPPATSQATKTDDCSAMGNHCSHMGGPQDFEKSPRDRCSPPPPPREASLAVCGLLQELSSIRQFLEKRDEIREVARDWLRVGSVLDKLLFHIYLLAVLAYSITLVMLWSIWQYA
The experiment in a line: Activity at human 5HT3 receptor expressed in human HEK293 cells assessed as calcium flux by FLIPR assay.

Activity calls are given as the source filed them. The rule behind the calls is not given here.

T1 sequence (Q05941 whole entry): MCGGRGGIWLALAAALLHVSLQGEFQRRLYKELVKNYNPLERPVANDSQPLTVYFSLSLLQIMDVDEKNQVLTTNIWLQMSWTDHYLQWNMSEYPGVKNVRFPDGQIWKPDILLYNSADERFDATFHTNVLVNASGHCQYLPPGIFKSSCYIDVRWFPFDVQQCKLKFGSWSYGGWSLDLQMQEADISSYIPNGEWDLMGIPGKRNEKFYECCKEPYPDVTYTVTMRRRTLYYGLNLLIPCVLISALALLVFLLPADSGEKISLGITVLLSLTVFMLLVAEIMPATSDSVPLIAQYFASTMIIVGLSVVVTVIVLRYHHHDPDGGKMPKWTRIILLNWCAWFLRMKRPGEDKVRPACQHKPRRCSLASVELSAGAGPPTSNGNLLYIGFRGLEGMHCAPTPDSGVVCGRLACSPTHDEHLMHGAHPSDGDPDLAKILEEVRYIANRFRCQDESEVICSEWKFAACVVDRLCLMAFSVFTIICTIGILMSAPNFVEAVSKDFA
Neuronal acetylcholine receptor subunit alpha-7 (Rattus norvegicus), sequence (Q05941 whole entry): as above

`O=C(CCCCN1CCCCC1)Nc1ccc(Br)cc1`: the EC50 in [1] turned out to be 1350 nM. As for `COc1ccc(N2CCN(CCCCNC(=O)c3ccc(-c4ccccc4)cc3)CC2)c(OC)c1`, in data set [1], the EC50 was above 30000 nM. Consider `COc1ccc(N2CCN(CCCCNC(=O)c3ccc(-c4ccccc4OC)cc3)CC2)c(OC)c1`, for which, in data set [1], the EC50 was determined as 2910 nM. Consider `CN1CCN(CCCCC(=O)Nc2ccc(-c3cccnc3)cc2)CC1`, for which the EC50 in data set [1] amounted to 3560 nM.

Regarding `Cl.O=C(CCCCN1CCOCC1)Nc1ccc(-c2cccnc2)cc1`, the AUC in the data set with Rattus norvegicus [2] is 347 ng·h/mL. Moreover, the inhibition entry in the data set with Rattus norvegicus [3] and with Rattus norvegicus [10] was “Active” each time. In addition, the Kp in data set [4] is 2.5. In [5], this compound displayed an inhibition of 45%. Besides, the Ki in data set [6] was determined as 260 nM. Also, the outcome (with Rattus norvegicus [7]; in [13]) was Active. For the same compound, the bioavailability in data set [8] worked out at 57%. For the same compound, the half-life in data set [9] was 48 min. Moreover, the EC50 came to 12 µM in data set [11] and 1650 nM in [1]. The Emax in data set [12] was found to be 88%. In addition, the Cmax in [14] is 244 ng/mL. For the same compound, the outcome in data set [15] was inactive. On hERG (KCNH2), this compound displayed an inhibition at 1 µM of 6%. For the same compound, the Selectivity ratio result in [16] was “inactive”. `CC(=O)N1CCN(CCCCC(=O)Nc2ccc(-c3cccnc3)cc2)CC1`: the EC50 in data set [1] is 2780 nM. Still for that read-out and setting: the result for `COc1ccc(N2CCN(CCCCNC(=O)c3ccc(-c4ccccc4Cl)cc3)CC2)c(OC)c1` reads 3110 nM.

As to `COc1ccc(N2CCN(CCCCNC(=O)c3ccc(Br)cc3)CC2)c(OC)c1`, in data set [1], the EC50 is above 30000 nM. As to `O=C(CCCCN1CCCCC1)Nc1ccc2ncccc2c1`, the EC50 in data set [1] came out at 5070 nM. For the compound `CCN(CC)C(=O)C1CCCN(CCCCC(=O)Nc2ccc(-c3cccnc3)cc2)C1` (stereo not drawn), the EC50 in data set [1] is above 30000 nM. Same read-out and setting: the result for `O=C(CCCCN1CCCCC1)Nc1ccc(-c2cccnc2)cc1` reads 530 nM; that for `CN(CCCCC(=O)Nc1ccc(-c2cccnc2)cc1)CCc1ccccn1`, 3270 nM; that for `O=C(CCCCN1CCCCC1)Nc1ccc(-c2ccc(F)cc2F)cc1`, 160 nM. For the compound `O=C(CCCCN1CCCCCC1)Nc1ccc(-c2cccnc2)cc1`, the EC50 in data set [1] turned out to be 540 nM. As to `COc1ccc(N2CCN(CCCCNC(=O)c3ccc(-c4ccccc4C)cc3)CC2)c(OC)c1`, the EC50 in [1] was determined as 5770 nM. On to `CC(=O)Nc1cccc(-c2ccc(NC(=O)CCCCN3CCCCC3)cc2)c1`, for which the EC50 in [1] stood at 120 nM. For the compound `COc1ccc(N2CCN(CCCCNC(=O)c3ccc(-c4ccccc4F)cc3)CC2)c(OC)c1`, the EC50 in data set [1] came out at 6030 nM.

Take `O=C(CCCCN1CCCCC1)Nc1cccc(Br)c1`: the EC50 in [1] turned out to be 2070 nM. The same measure, in the same setting: the result for `CC(=O)N1CCCN(CCCCC(=O)Nc2ccc(-c3cccnc3)cc2)CC1` reads 2660 nM; that for `O=C(CCCCN1CCCCC1)Nc1ccc2c(c1)OCO2`, 10900 nM; that for `COc1ccc(N2CCN(CCCCNC(=O)c3ccc([N+](=O)[O-])cc3)CC2)c(OC)c1`, above 30000 nM. Turning to `NC(=O)c1cccc(-c2ccc(NC(=O)CCCCN3CCCCC3)cc2)c1`, the EC50 in [1] came to 90 nM. On the same count and under the same terms, the same measure for `COc1ccc(N2CCN(CCCCNC(=O)c3ccc(-c4ccccn4)cc3)CC2)c(OC)c1`: 2840 nM. As for `CC(=O)c1cccc(-c2ccc(NC(=O)CCCCN3CCCCC3)cc2)c1`, in data set [1], the EC50 worked out at 990 nM. Still for that read-out and setting: the result for `COc1ccccc1N1CCN(CCCCC(=O)Nc2ccc(-c3cccnc3)cc2)CC1` reads 2470 nM; that for `CC(C)Oc1ccccc1-c1ccc(NC(=O)CCCCN2CCCCC2)cc1`, 240 nM; that for `Cc1cccc(NC(=O)CCCCN2CCCCC2)c1`, above 30000 nM.
